These results are taken from ChEMBL document CHEMBL1126633, “Prodrugs of doxorubicin and melphalan and their activation by a monoclonal antibody-penicillin-G amidase conjugate” (J Med Chem, 1993).

Common to all, as to format: functional, cell-based
In assay [1] the test system is H2981 cell line. As to the kind of experiment: Inhibition of [3H]thymidine incorporation in human lung adenocarcinoma cells in the presence of PGA enzyme. The essentials:
(§1)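 H2981 human lung adenocarcinoma cells (10^7 cells/0.2 mL in IMDM with 10% FBS) were exposed to compound with or without added PGA at 37 °C for 4 h, then washed and counted. Triplicates were plated at 10^5 cells/mL, grown 24 h, and pulsed 24 h with [3H]thymidine (1 µCi/well). IC50 is the concentration giving 50% inhibition of incorporation.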

Assay [2] concerns H2981 cell line. As to the kind of experiment: Inhibition of [3H]thymidine incorporation in human lung adenocarcinoma cells in the absence of PGA enzyme. To be noted: H2981, 4 h. An outline of the steps: as §1
The test system of assay [3] is H2981 cell line. Nature of the assay: Inhibition of [3H]thymidine incorporation in human lung adenocarcinoma cells in the absence of PGA enzyme (compound + 10 micro g/mL calf intestine alkaline phosphatase). Conditions: H2981, 4 h. An outline of the steps:
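H2981 cells in IMDM with 10% FBS were exposed to compound without PGA for 4 h at 37 °C. Calf intestinal alkaline phosphatase was added to the incubation at 10 µg/mL. Cells were then washed, plated in triplicate at 10^5 cells/mL, grown 24 h and pulsed 24 h with [3H]thymidine (1 µCi/well). IC50 is the concentration giving 50% inhibition of incorporation.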

Regarding `COc1cccc2c1C(=O)c1c(O)c3c(c(O)c1C2=O)C[C@@](O)(C(=O)CO)C[C@@H]3OC1CC(NC(=O)Cc2ccc(N)cc2)C(O)C(C)O1` (some centres not stated), the IC50 in assay [1] (Homo sapiens, H2981, 4 h) was 10 µM; in assay [2] it was more than 1000 µM.

Turning to `COc1cccc2c1C(=O)c1c(O)c3c(c(O)c1C2=O)C[C@@](O)(C(=O)CO)C[C@@H]3OC1CC(NC(=O)Cc2ccccc2)C(O)C(C)O1` (some centres not stated), the IC50 in assay [1] (Homo sapiens, H2981, 4 h) is 0.2 µM; in assay [2] it was 2 µM.

As to `O=C(Cc1ccccc1)NC(Cc1ccc(N(CCCl)CCCl)cc1)C(=O)O` (configuration not stated), the IC50 in assay [1] (Homo sapiens, H2981, 4 h) is 5 µM; in assay [2] it was 100 µM.

In the case of `COc1cccc2c1C(=O)c1c(O)c3c(c(O)c1C2=O)C[C@@](O)(C(=O)CO)C[C@@H]3OC1CC(NC(=O)Cc2ccc(OP(=O)(O)O)cc2)C(O)C(C)O1` (stereo in doubt), the figures for the IC50 in assay [1] (h2981) and in assay [3] were 0.7 µM and more than 1000 µM, respectively.

`COc1cccc2c1C(=O)c1c(O)c3c(c(O)c1C2=O)C[C@@](O)(C(=O)CO)C[C@@H]3OC1CC(NC(=O)Cc2ccc(OP(=O)(O)O)cc2)C(O)C(C)O1` (stereo in doubt; 4): the IC50 is 4 µM in assay [1] (h2981) and more than 1000 µM in assay [2].

For `COc1cccc2c1C(=O)c1c(O)c3c(c(O)c1C2=O)C[C@@](O)(C(=O)CO)C[C@@H]3O[C@H]1C[C@H](N)[C@H](O)[C@H](C)O1` [DOXORUBICIN], it took 0.7 µM to reach half-maximal inhibition in assay [2] (IC50).

Consider `N[C@@H](Cc1ccc(N(CCCl)CCCl)cc1)C(=O)O` [MELPHALAN], for which the IC50 in assay [2] was determined as 5 µM.
